Results from ChEMBL document CHEMBL3044755, “5-Methyl-1,2,3-thiadiazoles synthesized via ugi reaction and their fungicidal and antiviral activities” (J Agric Food Chem, 2010).

Tests used:
Assay type in all cases: functional
Mycosphaerella arachidis = experiment: Fungicidal activity against Mycosphaerella arachidis at 50 ug/ml by growth inhibition method; conditions: read-out: GI
How it was run: (§1)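 Mycelial growth inhibition on potato dextrose agar. The panel covered Alternaria solani, Botrytis cinerea, Cercospora arachidicola, C. beticola, Colletotrichum lagenarium, Fusarium oxysporum, Gibberella zeae, Puccinia triticina, Phytophthora infestans, Physalospora piricola, Pellicularia sasakii and Rhizoctonia solani.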

Thanatephorus cucumeris = experiment: Fungicidal activity against Thanatephorus cucumeris at 50 ug/ml by growth inhibition method; conditions: read-out: GI; how it was run: as §1
Alternaria solani = experiment: Fungicidal activity against Alternaria solani at 50 ug/ml by growth inhibition method; conditions: read-out: GI; how it was run: as §1
Fusarium graminearum = experiment: Fungicidal activity against Fusarium graminearum at 50 ug/ml by growth inhibition method; conditions: read-out: GI; how it was run: as §1
Rhizoctonia solani = experiment: Fungicidal activity against Rhizoctonia solani at 50 ug/ml by growth inhibition method; conditions: read-out: GI; how it was run: as §1
Phytophthora infestans = experiment: Fungicidal activity against Phytophthora infestans at 50 ug/ml by growth inhibition method; conditions: read-out: GI; how it was run: as §1
Cercospora beticola = experiment: Fungicidal activity against Cercospora beticola at 50 ug/ml by growth inhibition method; conditions: read-out: GI; how it was run: as §1
Tobacco mosaic virus [1] = experiment: In vitro antiviral activity against Tobacco mosaic virus (TMV) infected tobacco leaves at 500 ug/ml
Tobacco mosaic virus [2] = experiment: In vitro antiviral activity against Tobacco mosaic virus (TMV) infected tobacco leaves at 100 ug/ml
Puccinia triticina = experiment: Fungicidal activity against Puccinia triticina at 50 ug/ml by growth inhibition method; conditions: read-out: GI; how it was run: as §1
[3] = tested on: Botryosphaeria berengeriana; experiment: Fungicidal activity against Botryosphaeria berengeriana at 50 ug/ml by growth inhibition method; conditions: read-out: GI; how it was run: as §1
Colletotrichum lagenaria = experiment: Fungicidal activity against Colletotrichum lagenaria at 50 ug/ml by growth inhibition method; conditions: read-out: GI; how it was run: as §1

With `Cc1ccc(N(C(=O)c2nnsc2C)C(C(=O)NC2CCCCC2)c2ccc(Cl)cc2)cc1F` (stereo not drawn) the inhibition of growth at 50 µg/mL (Mycosphaerella arachidis) was 18%, the inhibition of growth at 50 µg/mL (Thanatephorus cucumeris) was 0% and the inhibition of growth at 50 µg/mL (Alternaria solani) was 0%. It also gave an inhibition of growth at 50 µg/mL (Fusarium graminearum) of 0%, an inhibition of growth at 50 µg/mL (Rhizoctonia solani) of 22% and an inhibition of growth at 50 µg/mL (Phytophthora infestans) of 6%. It also gave an inhibition of growth at 50 µg/mL (Cercospora beticola) of 13%, an inhibition at 500 µg/mL (Tobacco mosaic virus [1]) of 14% and an inhibition at 100 µg/mL (Tobacco mosaic virus [2]) of 8%. For the same compound, the inhibition of growth at 50 µg/mL (Puccinia triticina) was 0%, the inhibition of growth at 50 µg/mL [3] was 0% and the inhibition of growth at 50 µg/mL (Colletotrichum lagenaria) was 0%.
`Cc1ccc(N(C(=O)c2nnsc2C)C(C(=O)NC2CCCCC2)c2ccccc2Cl)cc1F` (stereo not drawn) gave an inhibition of growth at 50 µg/mL (Mycosphaerella arachidis) of 0%, an inhibition of growth at 50 µg/mL (Thanatephorus cucumeris) of 0% and an inhibition of growth at 50 µg/mL (Alternaria solani) of 0%. It also gave an inhibition of growth at 50 µg/mL (Fusarium graminearum) of 45%, an inhibition of growth at 50 µg/mL (Rhizoctonia solani) of 22% and an inhibition of growth at 50 µg/mL (Phytophthora infestans) of 25%. It also gave an inhibition of growth at 50 µg/mL (Cercospora beticola) of 0%, an inhibition at 500 µg/mL (Tobacco mosaic virus [1]) of 53% and an inhibition at 100 µg/mL (Tobacco mosaic virus [2]) of 16%. For the same compound, the inhibition of growth at 50 µg/mL (Puccinia triticina) was 0%, the inhibition of growth at 50 µg/mL [3] was 0% and the inhibition of growth at 50 µg/mL (Colletotrichum lagenaria) was 0%.
For `Cc1ccc(N(C(=O)c2nnsc2C)C(C(=O)NC2CCCCC2)c2cccc(F)c2)cc1F` (stereo not drawn), the inhibition of growth at 50 µg/mL (Mycosphaerella arachidis) was 27%, the inhibition of growth at 50 µg/mL (Thanatephorus cucumeris) was 11% and the inhibition of growth at 50 µg/mL (Alternaria solani) was 50%. For the same compound, the inhibition of growth at 50 µg/mL (Fusarium graminearum) was 9%, the inhibition of growth at 50 µg/mL (Rhizoctonia solani) was 2% and the inhibition of growth at 50 µg/mL (Phytophthora infestans) was 44%. The inhibition of growth at 50 µg/mL (Cercospora beticola) was 25%, the inhibition at 500 µg/mL (Tobacco mosaic virus [1]) was 30% and the inhibition at 100 µg/mL (Tobacco mosaic virus [2]) was 52%. It also gave an inhibition of growth at 50 µg/mL (Puccinia triticina) of 0%, an inhibition of growth at 50 µg/mL [3] of 8% and an inhibition of growth at 50 µg/mL (Colletotrichum lagenaria) of 43%.
With `Cc1ccc(N(C(=O)c2nnsc2C)C(C(=O)NC2CCCCC2)c2ccccc2F)cc1F` (stereo not drawn) the inhibition of growth at 50 µg/mL (Mycosphaerella arachidis) was 55%, the inhibition of growth at 50 µg/mL (Thanatephorus cucumeris) was 0% and the inhibition of growth at 50 µg/mL (Alternaria solani) was 63%. It also gave an inhibition of growth at 50 µg/mL (Fusarium graminearum) of 73%, an inhibition of growth at 50 µg/mL (Rhizoctonia solani) of 59% and an inhibition of growth at 50 µg/mL (Phytophthora infestans) of 50%. For the same compound, the inhibition of growth at 50 µg/mL (Cercospora beticola) was 25%, the inhibition at 500 µg/mL (Tobacco mosaic virus [1]) was 58% and the inhibition at 100 µg/mL (Tobacco mosaic virus [2]) was 33%. It also gave an inhibition of growth at 50 µg/mL (Puccinia triticina) of 0%, an inhibition of growth at 50 µg/mL [3] of 0% and an inhibition of growth at 50 µg/mL (Colletotrichum lagenaria) of 57%.
`Cc1ccc(N(C(=O)c2nnsc2C)C(C(=O)NC2CCCCC2)c2ccc(C(F)(F)F)cc2)cc1F` (stereo not drawn) showed an inhibition of growth at 50 µg/mL (Mycosphaerella arachidis) of 0%, an inhibition of growth at 50 µg/mL (Thanatephorus cucumeris) of 0% and an inhibition of growth at 50 µg/mL (Alternaria solani) of 0%. The inhibition of growth at 50 µg/mL (Fusarium graminearum) was 9%, the inhibition of growth at 50 µg/mL (Rhizoctonia solani) was 22% and the inhibition of growth at 50 µg/mL (Phytophthora infestans) was 0%. It also gave an inhibition of growth at 50 µg/mL (Cercospora beticola) of 0%, an inhibition at 500 µg/mL (Tobacco mosaic virus [1]) of 36% and an inhibition at 100 µg/mL (Tobacco mosaic virus [2]) of 27%. The inhibition of growth at 50 µg/mL (Puccinia triticina) was 0%, the inhibition of growth at 50 µg/mL [3] was 0% and the inhibition of growth at 50 µg/mL (Colletotrichum lagenaria) was 14%.
Work on `Cc1ccc(N(C(=O)c2nnsc2C)C(C(=O)NC2CCCCC2)c2cccc(C(F)(F)F)c2)cc1F` (stereo not drawn) yielded an inhibition of growth at 50 µg/mL (Mycosphaerella arachidis) of 27%, an inhibition of growth at 50 µg/mL (Thanatephorus cucumeris) of 13% and an inhibition of growth at 50 µg/mL (Alternaria solani) of 25%. For the same compound, the inhibition of growth at 50 µg/mL (Fusarium graminearum) was 14%, the inhibition of growth at 50 µg/mL (Rhizoctonia solani) was 22% and the inhibition of growth at 50 µg/mL (Phytophthora infestans) was 25%. For the same compound, the inhibition of growth at 50 µg/mL (Cercospora beticola) was 25%, the inhibition at 500 µg/mL (Tobacco mosaic virus [1]) was 72% and the inhibition at 100 µg/mL (Tobacco mosaic virus [2]) was 35%. The inhibition of growth at 50 µg/mL (Puccinia triticina) was 0%, the inhibition of growth at 50 µg/mL [3] was 0% and the inhibition of growth at 50 µg/mL (Colletotrichum lagenaria) was 29%.
`Cc1ccc(N(C(=O)c2nnsc2C)C(C(=O)NC2CCCCC2)c2ccccc2C(F)(F)F)cc1F` (stereo not drawn) showed an inhibition of growth at 50 µg/mL (Mycosphaerella arachidis) of 0%, an inhibition of growth at 50 µg/mL (Thanatephorus cucumeris) of 0% and an inhibition of growth at 50 µg/mL (Alternaria solani) of 44%. For the same compound, the inhibition of growth at 50 µg/mL (Fusarium graminearum) was 0%, the inhibition of growth at 50 µg/mL (Rhizoctonia solani) was 4% and the inhibition of growth at 50 µg/mL (Phytophthora infestans) was 25%. It also gave an inhibition of growth at 50 µg/mL (Cercospora beticola) of 25%, an inhibition at 500 µg/mL (Tobacco mosaic virus [1]) of 20% and an inhibition at 100 µg/mL (Tobacco mosaic virus [2]) of 31%. The inhibition of growth at 50 µg/mL (Puccinia triticina) was 0%, the inhibition of growth at 50 µg/mL [3] was 0% and the inhibition of growth at 50 µg/mL (Colletotrichum lagenaria) was 14%.
`Cc1ccc(C(C(=O)NC2CCCCC2)N(C(=O)c2nnsc2C)c2ccc(C)c(F)c2)cc1` (stereo not drawn) showed an inhibition of growth at 50 µg/mL (Mycosphaerella arachidis) of 27%, an inhibition of growth at 50 µg/mL (Thanatephorus cucumeris) of 15% and an inhibition of growth at 50 µg/mL (Alternaria solani) of 0%. It also gave an inhibition of growth at 50 µg/mL (Fusarium graminearum) of 0%, an inhibition of growth at 50 µg/mL (Rhizoctonia solani) of 2% and an inhibition of growth at 50 µg/mL (Phytophthora infestans) of 25%. It also gave an inhibition of growth at 50 µg/mL (Cercospora beticola) of 25%, an inhibition at 500 µg/mL (Tobacco mosaic virus [1]) of 53% and an inhibition at 100 µg/mL (Tobacco mosaic virus [2]) of 21%. For the same compound, the inhibition of growth at 50 µg/mL (Puccinia triticina) was 0%, the inhibition of growth at 50 µg/mL [3] was 8% and the inhibition of growth at 50 µg/mL (Colletotrichum lagenaria) was 14%.
`Cc1ccc(N(C(=O)c2nnsc2C)C(C(=O)NC2CCCCC2)c2ccccc2C)cc1F` (stereo not drawn) was tested, and the inhibition of growth at 50 µg/mL (Mycosphaerella arachidis) was 0%, the inhibition of growth at 50 µg/mL (Thanatephorus cucumeris) was 0% and the inhibition of growth at 50 µg/mL (Alternaria solani) was 38%. The inhibition of growth at 50 µg/mL (Fusarium graminearum) was 0%, the inhibition of growth at 50 µg/mL (Rhizoctonia solani) was 22% and the inhibition of growth at 50 µg/mL (Phytophthora infestans) was 44%. For the same compound, the inhibition of growth at 50 µg/mL (Cercospora beticola) was 25%, the inhibition at 500 µg/mL (Tobacco mosaic virus [1]) was 35% and the inhibition at 100 µg/mL (Tobacco mosaic virus [2]) was 13%. The inhibition of growth at 50 µg/mL (Puccinia triticina) was 0%, the inhibition of growth at 50 µg/mL [3] was 0% and the inhibition of growth at 50 µg/mL (Colletotrichum lagenaria) was 29%.
